In ChEMBL document CHEMBL1150156, “Semisynthesis of new sarcophine derivatives with chemopreventive activity” (J Nat Prod, 2002):

Columns and labels:
[1] = Cytotoxicity against human Raji cells assessed as cell viability at 100 molar ratio; type: cell-based; settings: read-out: Activity
How it was run: (§1)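 Raji cells (EBV nonproducer type) serve as indicator cells in the TPA-induced EBV-EA activation assay. Sample is dosed as a mol ratio to TPA, with TPA at 32 pmol; ×1000 corresponds to 32 nmol/mL sample. Viability of the indicator cells is reported as a percentage.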

[2] = tested on: Raji; test: Inhibition of TPA-induced EBV-early antigen activation in human Raji cells assessed as early antigen induction at 500 molar ratio relative to TPA; type: cell-based; settings: human gammaherpesvirus 4
How it was run: (§2)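 EBV early antigen induction is measured in Raji cells (virus nonproducer type) stimulated with TPA at 32 pmol. Sample concentration is expressed as mol ratio/TPA; ×1000 equals 32 nmol/mL. EA induction is expressed as a percentage of the positive (TPA-only) value, set as 100%.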

[3] = tested on: Raji; test: Inhibition of TPA-induced EBV-early antigen activation in human Raji cells assessed as early antigen induction at 100 molar ratio relative to TPA; type: cell-based; settings: human gammaherpesvirus 4; how it was run: as §2
[4] = tested on: Raji; test: Inhibition of TPA-induced EBV-early antigen activation in human Raji cells assessed as early antigen induction at 10 molar ratio relative to TPA; settings: human gammaherpesvirus 4
[5] = Cytotoxicity against human Raji cells assessed as cell viability at 1000 molar ratio; type: cell-based; settings: read-out: Activity; how it was run: as §1
[6] = Cytotoxicity against human Raji cells assessed as cell viability at 500 molar ratio; type: cell-based; settings: read-out: Activity; how it was run: as §1
[7] = Cytotoxicity against human Raji cells assessed as cell viability at 10 molar ratio; type: cell-based; settings: read-out: Activity; how it was run: as §1
[8] = tested on: Raji; test: Inhibition of TPA-induced EBV-early antigen activation in human Raji cells assessed as early antigen induction at 1000 molar ratio relative to TPA; type: cell-based; settings: human gammaherpesvirus 4; how it was run: as §2

SMILES	viability at 100 molar ratio [1] [%]	EBV early antigen induction (% of TPA control) [2] [%]	EBV early antigen induction (% of TPA-only control) [3] [%]	EBV early antigen induction relative to TPA [4] [%]	viability at 1000 molar ratio [5] [%]	viability at 500 molar ratio [6] [%]	viability at 10 molar ratio [7] [%]	EBV early antigen induction (% of TPA-only control) [8] [%]
C/C1=C\C=C(\[C@@](C)(O)CO)C[C@H](O)/C(C)=C/CC[C@]2(C)O[C@H]2CC1	> 80	55.8	74.6	93.8	60	> 80	> 80	5.9
C/C1=C\C=C(\C(C)C)[C@@H](O)C/C(C)=C/CC/C(C)=C/CC1	> 80	60.4	79.1	97.3	50	> 80	> 80	11.7
C/C1=C\C=C(\[C@@](C)(O)CO)CC(=O)/C(C)=C/CC[C@]2(C)O[C@H]2CC1	> 80	56.7	75.1	94	60	> 80	> 80	8.3
CC1=C2CC/C(C)=C/CC[C@]3(C)O[C@H]3CC/C(C)=C/[C@@H]2OC1=O [SARCOPHINE]	> 80	67.5	84	100	60	> 80	> 80	19.6
C/C1=C\C=C(\[C@@](C)(O)CO)C[C@@H](O)/C(C)=C/CC[C@]2(C)O[C@H]2CC1	> 80	54.2	72.9	92.6	60	> 80	> 80	5.7
C/C1=C\C=C(\[C@@](C)(O)CO)CC/C(C=O)=C/CC[C@]2(C)O[C@H]2CC1	> 80	52.4	71.3	90.6	60	> 80	> 80	3.6
CC1=C2C[C@H](O)/C(C)=C/CC[C@]3(C)O[C@H]3CC/C(C)=C/[C@@H]2OC1=O	> 80	62.8	81.3	100	60	> 80	> 80	14.2
C/C(CO)=C1\CC/C(C)=C/CC[C@]2(C)O[C@H]2CC/C(C)=C/[C@@H]1O	> 80	57.3	75.5	94.1	60	> 80	> 80	9.6
CC1=C2CC/C(C=O)=C/CC[C@]3(C)O[C@H]3CC/C(C)=C/[C@@H]2OC1=O	> 80	60.8	81.3	96	60	> 80	> 80	12.7
